In ChEMBL document CHEMBL1153950, “The synthesis and biological evaluation of some caffeic acid amide derivatives: E-2-cyano-(3-substituted phenyl)acrylamides” (Bioorg Med Chem Lett, 2009) one finds IC50 and inhibition data, which are given here for 10 molecules.

The subject of one experiment is BGC-823. Nature of the experiment: Antitumor activity against human BGC823 cells by MTT assay. The experiment is classed as functional, cell-based. The gist of the method:
(§1)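 Screened in vitro by MTT assay on human gastric carcinoma BGC-823, nasopharyngeal carcinoma KB and hepatoma BEL-7402 cell lines; cis-diamminedichloroplatinum (DDP) served as positive control.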
In general terms: Tetrazolium assays rely on reduction of a dye to a coloured formazan, in cell work by metabolically active cells.

Experiment [1] addresses Acetylcholinesterase (Homo sapiens) (UniProt P22303). Nature of the experiment: Inhibition of acetylcholinesterase at 25 uM.
For the next experiment, the system named is Bel-7402. Nature of the experiment: Antitumor activity against human Bel7402 cells by MTT assay. The experiment is classed as functional, cell-based. Summed up:
as §1

The subject of a further experiment is KB. Nature of the experiment: Antitumor activity against human KB cells by MTT assay. The experiment is classed as functional, cell-based. The gist of the method: as §1

Converted amounts (≈) assume the structure as drawn.

Acetylcholinesterase (Homo sapiens), sequence (P22303 whole entry): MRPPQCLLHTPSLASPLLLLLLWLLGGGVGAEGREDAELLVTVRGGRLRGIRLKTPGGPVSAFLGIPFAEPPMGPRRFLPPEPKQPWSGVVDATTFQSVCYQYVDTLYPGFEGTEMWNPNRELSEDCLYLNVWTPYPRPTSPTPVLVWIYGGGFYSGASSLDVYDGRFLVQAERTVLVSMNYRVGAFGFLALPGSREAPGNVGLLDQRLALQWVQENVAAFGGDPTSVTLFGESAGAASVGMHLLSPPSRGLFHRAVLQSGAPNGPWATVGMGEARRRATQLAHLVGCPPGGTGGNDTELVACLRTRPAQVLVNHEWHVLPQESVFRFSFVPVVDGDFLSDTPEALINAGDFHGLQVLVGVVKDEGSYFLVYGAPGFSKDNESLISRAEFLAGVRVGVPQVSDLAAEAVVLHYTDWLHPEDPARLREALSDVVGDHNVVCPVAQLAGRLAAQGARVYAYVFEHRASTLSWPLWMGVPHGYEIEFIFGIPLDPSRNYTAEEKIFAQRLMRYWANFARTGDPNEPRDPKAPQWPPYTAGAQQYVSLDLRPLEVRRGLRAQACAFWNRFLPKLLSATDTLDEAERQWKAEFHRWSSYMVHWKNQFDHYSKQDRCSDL

In general, IC50 refers to the concentration that gives 50% inhibition. A higher IC50 goes with a need for much substance. Usually inhibition stands for the relative decrease from the control value, in per cent. With `Cc1cccc(NC(=O)/C(C#N)=C/c2cc(O)c(O)c([N+](=O)[O-])c2)c1`, in the experiment on BGC-823, the IC50 stood at 5.6 µg/mL (≈ 16.5 µM). In experiment [1], this molecule yielded an inhibition of 2.73%.

As to `N#C/C(=C\c1cc(O)c(O)c([N+](=O)[O-])c1)C(N)=O`, the 50% inhibitory concentration (IC50) with BGC-823, in the experiment on Bel-7402 and with KB was > 100 µg/mL each time. In experiment [1], the inhibition is 1.09%.

Take `N#C/C(=C\c1cc(O)c(O)c([N+](=O)[O-])c1)C(=O)N1CCOCC1`: the IC50 in the experiment on BGC-823, with Bel-7402 and in the experiment with KB was > 100 µg/mL throughout. In experiment [1], this molecule yielded an inhibition of 3%.

As to `N#C/C(=C\c1cc(O)c(O)c([N+](=O)[O-])c1)C(=O)Nc1cccc(Cl)c1`, the IC50 in the experiment with BGC-823 is > 100 µg/mL; in the experiment on Bel-7402 it was 40.1 µg/mL (≈ 111 µM); in the experiment on KB, 72.7 µg/mL (≈ 202 µM). This molecule also showed an inhibition in experiment [1] of 4.37%.

As for `N#C/C(=C\c1cc(O)c(O)c([N+](=O)[O-])c1)C(=O)N(c1ccccc1)c1ccccc1`, the IC50 in the experiment on BGC-823 was > 100 µg/mL; in the experiment on Bel-7402 it was 56.2 µg/mL (≈ 140 µM); in the experiment on KB, 104 µg/mL (≈ 259 µM). Further, the inhibition in experiment [1] was 7.38%.

For the molecule `COc1ccc(NC(=O)/C(C#N)=C/c2cc(O)c(O)c([N+](=O)[O-])c2)cc1`, the IC50 in the experiment on BGC-823 is 45.4 µg/mL (≈ 128 µM); in the experiment on Bel-7402, > 100 µg/mL; in the experiment with KB it was 29.2 µg/mL (≈ 82.2 µM). This molecule also gave an inhibition in experiment [1] of 4.64%.

On to `COc1c(O)ccc(/C=C(\C#N)C(=O)Nc2cccc(Cl)c2)c1[N+](=O)[O-]`, for which the half-maximal inhibitory concentration (IC50) was > 100 µg/mL in the experiment on BGC-823, 65.3 µg/mL (≈ 175 µM) with Bel-7402 and > 100 µg/mL in the experiment with KB. The molecule also had an inhibition in experiment [1] of 2.19%.

For `N#C/C(=C\c1cc(O)c(O)c([N+](=O)[O-])c1)C(=O)Nc1ccccc1Cl`, the IC50 with BGC-823 came out at 10.5 µg/mL (≈ 29.2 µM); in the experiment with Bel-7402 it was 24 µg/mL (≈ 66.7 µM); with KB it was 37.4 µg/mL (≈ 104 µM). The inhibition in experiment [1] amounted to 0.95%.

Consider `N#C/C(=C\c1cc(O)c(O)c([N+](=O)[O-])c1)C(=O)N1CCCCC1`, for which the IC50 in the experiment on BGC-823, with Bel-7402 and in the experiment with KB was > 100 µg/mL throughout. Besides, the inhibition in experiment [1] worked out at 0.27%.

Consider `COc1cc(/C=C(\C#N)C(=O)Nc2cccc(Cl)c2)cc([N+](=O)[O-])c1O`, for which the results for the IC50 in the experiment on BGC-823, in the experiment with Bel-7402 and in the experiment with KB were 26.1 µg/mL (≈ 69.8 µM), 21.1 µg/mL (≈ 56.5 µM) and 56.6 µg/mL (≈ 151 µM), respectively. The molecule also had an inhibition in experiment [1] of 1.64%.
